Results pooled from the literature.
Lines come from different studies, so protocols differ.
Observed: cell growth or viability

`COc1ccc2c(c1)[nH]c1c(C)nccc12` gave an IC50 of 20200 nM (BT-474; MTT; 72 h).
For `Cc1sc2c(c1C)C(c1ccc(Cl)cc1)=N[C@@H](CC(=O)Nc1ccc(O)cc1)c1nnc(C)n1-2`, the IC50 was 12.6 nM (MB002; 7 days).
`CC[C@H](C)[C@@H]([C@@H](CC(=O)N1CCC[C@H]1[C@H](OC)[C@@H](C)C(=O)N[C@H](C)[C@@H](O)c1ccccc1)OC)N(C)C(=O)[C@@H](NC(=O)[C@H](C(C)C)N(C)C(=O)OCc1ccc(NC(=O)[C@H](C)NC(=O)[C@@H](NC(=O)CCc2cn(CCOCCOCCOCCOCC(=O)NCc3ccc(CN4C(=O)[C@H]5CC(=O)N[C@H](C(=O)O)CC(=O)NCC(=O)N[C@@H](CCCNC(=N)N)C(=O)NC[C@H]4C(=O)N5)cc3)nn2)C(C)C)cc1)C(C)C` has an IC50 of 6.94 nM (M21; MTT; 72 h).
`CC[C@H](Nc1nc(NCc2cnc(C)cc2C)c2ncn(C(C)C)c2n1)[C@@H](C)O` gave an IC50 of 277 nM (MB002; 7 days).
For `CC[C@H](C)[C@@H]([C@@H](CC(=O)N1CCC[C@H]1[C@H](OC)[C@@H](C)C(=O)N[C@H](C)[C@@H](O)c1ccccc1)OC)N(C)C(=O)[C@@H](NC(=O)[C@H](C(C)C)N(C)C(=O)CCc1cn(CCOCCOCCOCCOCC(=O)NCc2ccc(CN3C(=O)[C@H]4CC(=O)N[C@H](C(=O)O)CC(=O)NCC(=O)N[C@@H](CCCNC(=N)N)C(=O)NC[C@H]3C(=O)N4)cc2)nn1)C(C)C`, the IC50 was 400 nM (M21; MTT; 72 h).
For `N.N.[Cl][Pt][Cl]`, the IC50 was 17000 nM (M21; SRB; 48 h).
With `N.N.[Cl][Pt][Cl]` the IC50 was over 100000 nM (CCD 19Lu; 24 h).
For `CN[C@@H]1C[C@H]2O[C@@](C)([C@@H]1OC)n1c3ccccc3c3c4c(c5c6ccccc6n2c5c31)C(=O)NC4`, the Kb was 4 nM (KB 3-1; WST-1; 5 days).
For `CC[C@@H]1C(=O)N(C)c2cnc(Nc3ccc(C(=O)NC4CCN(C)CC4)cc3OC)nc2N1C1CCCC1`, the IC50 was 3.4 nM (MB002; 7 days).
For `N.N.[Cl][Pt][Cl]`, the IC50 was 9380 nM (B16-F10; MTT).
